Experimental data taken from ChEMBL document CHEMBL1671735, “Genetic factors associated with elevated carbapenem resistance in KPC-producing Klebsiella pneumoniae” (2010).
≈ marks a conversion by molar mass, not a printed value.

Columns and labels:
Assay type in all cases: functional
Klebsiella pneumoniae [1] = test: Antimicrobial activity against OmpK35,OmpK36-deficient Carbapenem-resistant Klebsiella pneumoniae isolate ART2008135 expressing KPC beta lactamase by broth microdilution method
Klebsiella pneumoniae [2] = test: Antimicrobial activity against Carbapenem-resistant Klebsiella pneumoniae isolate ART2008028 expressing KPC beta lactamase by broth microdilution method
Klebsiella pneumoniae [3] = test: Antimicrobial activity against OmpK35-deficient Carbapenem-resistant Klebsiella pneumoniae isolate AIS080571 expressing KPC beta lactamase by broth microdilution method
Klebsiella pneumoniae [4] = test: Antimicrobial activity against OmpK35-deficient Carbapenem-resistant Klebsiella pneumoniae isolate ART2008138 expressing KPC beta lactamase by broth microdilution method
Klebsiella pneumoniae [5] = test: Antimicrobial activity against OmpK35-deficient Carbapenem-resistant Klebsiella pneumoniae isolate AIS070446 expressing KPC beta lactamase by broth microdilution method
Summary of the method: (§1)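 The clinical K. pneumoniae isolates had been referred to CDC for susceptibility testing. bla_KPC was confirmed by PCR and subtyped by bidirectional sequencing of a 1,011-bp amplicon. Isolates were typed by PFGE of XbaI-digested DNA.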

Klebsiella pneumoniae [6] = test: Antimicrobial activity against OmpK35-deficient Carbapenem-resistant Klebsiella pneumoniae isolate AIS070654 expressing KPC beta lactamase by broth microdilution method
Klebsiella pneumoniae [7] = test: Antimicrobial activity against OmpK35-deficient Carbapenem-resistant Klebsiella pneumoniae isolate AIS081072 expressing KPC beta lactamase by broth microdilution method
Klebsiella pneumoniae [8] = test: Antimicrobial activity against OmpK35-deficient Carbapenem-resistant Klebsiella pneumoniae isolate HIP14474 expressing KPC beta lactamase by broth microdilution method
Klebsiella pneumoniae [9] = test: Antimicrobial activity against OmpK35-deficient Carbapenem-resistant Klebsiella pneumoniae isolate AIS081042 expressing KPC beta lactamase by broth microdilution method
Klebsiella pneumoniae [10] = test: Antimicrobial activity against OmpK35-deficient Carbapenem-resistant Klebsiella pneumoniae isolate ART2008026 expressing KPC beta lactamase by broth microdilution method
Klebsiella pneumoniae [11] = test: Antimicrobial activity against OmpK35-deficient Carbapenem-resistant Klebsiella pneumoniae isolate ART2008142 expressing KPC beta lactamase by broth microdilution method
Klebsiella pneumoniae [12] = test: Antimicrobial activity against OmpK35-deficient Carbapenem-resistant Klebsiella pneumoniae isolate ART2008137 expressing KPC beta lactamase by broth microdilution method; summary of the method: as §1
Klebsiella pneumoniae [13] = test: Antimicrobial activity against OmpK35-deficient Carbapenem-resistant Klebsiella pneumoniae isolate ART2008226 expressing KPC beta lactamase by broth microdilution method
Klebsiella pneumoniae [14] = test: Antimicrobial activity against OmpK35-deficient Carbapenem-resistant Klebsiella pneumoniae isolate AIS080792 expressing KPC beta lactamase by broth microdilution method
Klebsiella pneumoniae [15] = test: Antimicrobial activity against OmpK35-deficient Carbapenem-resistant Klebsiella pneumoniae isolate ART2008136 expressing KPC beta lactamase by broth microdilution method; summary of the method: as §1
Klebsiella pneumoniae [16] = test: Antimicrobial activity against Carbapenem-resistant Klebsiella pneumoniae isolate AIS081058 expressing KPC beta lactamase by broth microdilution method
Klebsiella pneumoniae [17] = test: Antimicrobial activity against OmpK35,OmpK36-deficient Carbapenem-resistant Klebsiella pneumoniae isolate ART2008027 expressing KPC beta lactamase by broth microdilution method
Klebsiella pneumoniae [18] = test: Antimicrobial activity against OmpK35-deficient Carbapenem-resistant Klebsiella pneumoniae isolate ART2008140 expressing KPC beta lactamase by broth microdilution method
Klebsiella pneumoniae [19] = test: Antimicrobial activity against Carbapenem-resistant Klebsiella pneumoniae isolate ART2008024 expressing KPC beta lactamase by broth microdilution method
Klebsiella pneumoniae [20] = test: Antimicrobial activity against Carbapenem-resistant Klebsiella pneumoniae isolate HIP10924 expressing KPC beta lactamase by broth microdilution method
Klebsiella pneumoniae [21] = test: Antimicrobial activity against OmpK35,OmpK36-deficient Carbapenem-resistant Klebsiella pneumoniae isolate ART2008141 expressing KPC beta lactamase by broth microdilution method
Klebsiella pneumoniae [22] = test: Antimicrobial activity against OmpK35-deficient Carbapenem-resistant Klebsiella pneumoniae isolate ART2008022 expressing KPC beta lactamase by broth microdilution method
Klebsiella pneumoniae [23] = test: Antimicrobial activity against OmpK35-deficient Carbapenem-resistant Klebsiella pneumoniae isolate ART2008139 expressing KPC beta lactamase by broth microdilution method
Klebsiella pneumoniae [24] = test: Antimicrobial activity against OmpK35-deficient Carbapenem-resistant Klebsiella pneumoniae isolate ART2008143 expressing KPC beta lactamase by broth microdilution method
Klebsiella pneumoniae [25] = test: Antimicrobial activity against Carbapenem-resistant Klebsiella pneumoniae isolate AIS080884 expressing KPC beta lactamase by broth microdilution method
Klebsiella pneumoniae [26] = test: Antimicrobial activity against OmpK35-deficient Carbapenem-resistant Klebsiella pneumoniae isolate AIS080949 expressing KPC beta lactamase by broth microdilution method
Klebsiella pneumoniae [27] = test: Antimicrobial activity against OmpK35-deficient Carbapenem-resistant Klebsiella pneumoniae isolate HIP14358 expressing KPC beta lactamase by broth microdilution method

| SMILES | MIC (Klebsiella pneumoniae [1]) | MIC (Klebsiella pneumoniae [2]) | MIC (Klebsiella pneumoniae [3]) | MIC (Klebsiella pneumoniae [4]) | MIC (Klebsiella pneumoniae [5]) | MIC (Klebsiella pneumoniae [6]) | MIC (Klebsiella pneumoniae [7]) | MIC (Klebsiella pneumoniae [8]) | MIC (Klebsiella pneumoniae [9]) | MIC (Klebsiella pneumoniae [10]) | MIC (Klebsiella pneumoniae [11]) | MIC (Klebsiella pneumoniae [12]) | MIC (Klebsiella pneumoniae [13]) | MIC (Klebsiella pneumoniae [14]) | MIC (Klebsiella pneumoniae [15]) | MIC (Klebsiella pneumoniae [16]) | MIC (Klebsiella pneumoniae [17]) | MIC (Klebsiella pneumoniae [18]) | MIC (Klebsiella pneumoniae [19]) | MIC (Klebsiella pneumoniae [20]) | further results |
| --- | --- | --- | --- | --- | --- | --- | --- | --- | --- | --- | --- | --- | --- | --- | --- | --- | --- | --- | --- | --- | --- |
| C[C@@H](O)[C@H]1C(=O)N2C(C(=O)O)=C(S[C@@H]3CN[C@H](C(=O)N(C)C)C3)[C@H](C)[C@H]12 [MEROPENEM] | 256 µg/mL (≈ 668 µM) | 8 µg/mL (≈ 20.9 µM) | 128 µg/mL (≈ 334 µM) | 32 µg/mL (≈ 83.4 µM) | 4 µg/mL (≈ 10.4 µM) | 1 µg/mL (≈ 2.61 µM) | 2 µg/mL (≈ 5.22 µM) | 8 µg/mL (≈ 20.9 µM) | 128 µg/mL (≈ 334 µM) | 64 µg/mL (≈ 167 µM) | 4 µg/mL (≈ 10.4 µM) | 8 µg/mL (≈ 20.9 µM) | < 0.25 µg/mL | 32 µg/mL (≈ 83.4 µM) | 8 µg/mL (≈ 20.9 µM) | 4 µg/mL (≈ 10.4 µM) | 512 µg/mL (≈ 1340 µM) | 2 µg/mL (≈ 5.22 µM) | 64 µg/mL (≈ 167 µM) | 4 µg/mL (≈ 10.4 µM) | MIC (Klebsiella pneumoniae [21]): 256 µg/mL (≈ 668 µM) |
| C[C@@H](O)[C@H]1C(=O)N2C(C(=O)O)=C(SCCNC=N)C[C@H]12 [IMIPENEM ANHYDROUS] | 512 µg/mL (≈ 1710 µM) | 4 µg/mL (≈ 13.4 µM) | 128 µg/mL (≈ 428 µM) | 32 µg/mL (≈ 107 µM) | 4 µg/mL (≈ 13.4 µM) | 4 µg/mL (≈ 13.4 µM) | 2 µg/mL (≈ 6.68 µM) | 8 µg/mL (≈ 26.7 µM) | 64 µg/mL (≈ 214 µM) | 64 µg/mL (≈ 214 µM) | < 1 µg/mL | 4 µg/mL (≈ 13.4 µM) | < 1 µg/mL | 32 µg/mL (≈ 107 µM) | 8 µg/mL (≈ 26.7 µM) | 1 µg/mL (≈ 3.34 µM) | 512 µg/mL (≈ 1710 µM) | 4 µg/mL (≈ 13.4 µM) | 32 µg/mL (≈ 107 µM) | 4 µg/mL (≈ 13.4 µM) | MIC (Klebsiella pneumoniae [22]): 8 µg/mL (≈ 26.7 µM); MIC (Klebsiella pneumoniae [23]): 32 µg/mL (≈ 107 µM); MIC (Klebsiella pneumoniae [24]): 8 µg/mL (≈ 26.7 µM); MIC (Klebsiella pneumoniae [25]): 2 µg/mL (≈ 6.68 µM); MIC (Klebsiella pneumoniae [26]): 32 µg/mL (≈ 107 µM); MIC (Klebsiella pneumoniae [27]): 32 µg/mL (≈ 107 µM); MIC (Klebsiella pneumoniae [21]): 256 µg/mL (≈ 855 µM) |
| C[C@@H](O)[C@H]1C(=O)N2C(C(=O)O)=C(S[C@@H]3CN[C@H](C(=O)Nc4cccc(C(=O)O)c4)C3)[C@H](C)[C@H]12 | 1020 µg/mL (≈ 2150 µM) | 8 µg/mL (≈ 16.8 µM) | 256 µg/mL (≈ 538 µM) | 128 µg/mL (≈ 269 µM) | 4 µg/mL (≈ 8.41 µM) | 2 µg/mL (≈ 4.21 µM) | 8 µg/mL (≈ 16.8 µM) | 16 µg/mL (≈ 33.6 µM) | 256 µg/mL (≈ 538 µM) | 256 µg/mL (≈ 538 µM) | 8 µg/mL (≈ 16.8 µM) | 16 µg/mL (≈ 33.6 µM) | < 0.5 µg/mL | 64 µg/mL (≈ 135 µM) | 16 µg/mL (≈ 33.6 µM) | 2 µg/mL (≈ 4.21 µM) | 1020 µg/mL (≈ 2150 µM) | 8 µg/mL (≈ 16.8 µM) | 128 µg/mL (≈ 269 µM) | 4 µg/mL (≈ 8.41 µM) | MIC (Klebsiella pneumoniae [22]): 32 µg/mL (≈ 67.3 µM); MIC (Klebsiella pneumoniae [23]): 16 µg/mL (≈ 33.6 µM); MIC (Klebsiella pneumoniae [24]): 64 µg/mL (≈ 135 µM); MIC (Klebsiella pneumoniae [25]): 8 µg/mL (≈ 16.8 µM); MIC (Klebsiella pneumoniae [26]): 64 µg/mL (≈ 135 µM); MIC (Klebsiella pneumoniae [27]): 64 µg/mL (≈ 135 µM); MIC (Klebsiella pneumoniae [21]): 256 µg/mL (≈ 538 µM) |
